Activity calls are given as the source filed them.
Columns and labels:
[1] = Half life in swine brain at 10 uM after 30 to 60 mins by LC-MS/MS analysis; format: ADME, tissue-based, Sus scrofa; conditions: pig
Method in brief: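 Prodrugs at 10 µM spiked into swine brain homogenate (1% w/v) and incubated at 37 °C with orbital shaking. Triplicate aliquots were taken at 0, 30 and 60 min and quenched with ice-cold acetonitrile containing losartan IS. Prodrug was measured by LC-MS/MS as the analyte/IS peak-area ratio. t1/2 = 0.693/Kel, with Kel the slope of ln % remaining versus time.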

[2] = Unbound drug level in swine brain at 1.6 mg/kg, iv infusion via saphenous vein after 60 mins by LC-MS/MS analysis; format: ADME, organism-based, Sus scrofa; conditions: pig, in vivo, 1 h
Method in brief: (§1)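 Swine, n = 2/dose. Dosing was iv infusion over 1 h (1.6 mg/kg or molar equivalent), with brain and plasma taken 60 min post-infusion and totals measured by LC–MS/MS after dabsyl derivatisation. Free levels were calculated from the totals using ultrafiltration-derived bound fractions for brain and plasma (10 µM, 37 °C, 30 min).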

[3] = Ratio of total drug level in swine cerebrospinal fluid to unbound plasma concentration in swine at 1.6 mg/kg, iv infusion via saphenous vein after 60 mins by LC-MS/MS analysis; format: ADME, organism-based, Sus scrofa; conditions: pig, in vivo, 1 h
[4] = Total drug uptake in swine brain at 1.6 mg/kg, iv infusion via saphenous vein after 60 mins by LC-MS/MS analysis; format: ADME, organism-based, Sus scrofa; conditions: pig, in vivo, 1 h
Method in brief: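 Anaesthetised swine, n = 2/dose. Infusion iv via saphenous vein over 1 h at 1.6 mg/kg or molar equivalent, in saline with 5% ethanol and 5% Tween 80. Animals were euthanised 60 min post-infusion and frontal cortex sampled. Extraction used methanol with glutamate-d5, then dabsyl chloride derivatisation (pH 9.0, 60 °C, 15 min) and LC–QTOF-MS.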

[5] = Ratio of unbound drug level in swine brain to plasma at 1.6 mg/kg, iv infusion via saphenous vein after 60 mins by LC-MS/MS analysis; format: ADME, organism-based, Sus scrofa; conditions: pig
Method in brief: (§2)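 Free DON was derived from total swine brain and plasma levels at 60 min after 1.6 mg/kg-equivalent iv infusion. Unbound fraction came from ultrafiltration: DON 10 µM spiked into swine plasma or brain homogenate, 30 min at 37 °C, centrifuged through a 30 kDa cut-off filter at 37 °C for 45 min. fu = Cu/Ct × 100 by LC-MS/MS.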

[6] = AUC (0 to t) in swine at 1.6 mg/kg, iv infusion via saphenous vein after 5 to 60 mins by LC-MS/MS analysis; format: ADME, organism-based, Sus scrofa; conditions: pig, in vivo
Method in brief: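 DON (1.6 mg/kg) or molar-equivalent prodrug in sterile saline with 5% ethanol and 5% Tween 80, given as 1 h iv infusion via saphenous catheter to swine (n = 1/dose). Plasma from jugular central venous catheter at predose, 5, 15, 30, 45, 60 min. DON extracted with methanol plus glutamate-d5 IS, dabsyl chloride derivatized, quantified by LC-MS/MS; AUC0–t from plasma profile.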

[7] = Total drug uptake in swine cerebrospinal fluid at 1.6 mg/kg, iv infusion via saphenous vein after 60 mins by LC-MS/MS analysis; format: ADME, organism-based, Sus scrofa; conditions: pig, read-out: Drug uptake
Method in brief: (§3)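 Swine received DON 1.6 mg/kg or molar-equivalent prodrug by 1 h iv saphenous infusion in saline/5% ethanol/5% Tween 80 (n = 1/dose). Plasma was sampled via jugular catheter. CSF was taken from the cisterna magna at 60 min postdose. DON was methanol-extracted, dabsyl-derivatized and quantified by LC-MS/MS.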

[8] = Ratio of total drug level in swine cerebrospinal fluid to unbound drug level in swine brain at 1.6 mg/kg, iv infusion via saphenous vein after 60 mins by LC-MS/MS analysis; format: ADME, organism-based, Sus scrofa; conditions: pig, in vivo, 1 h; method in brief: as §2
[9] = Ratio of total drug level in swine cerebrospinal fluid to plasma at 1.6 mg/kg, iv infusion via saphenous vein after 60 mins by LC-MS/MS analysis; format: ADME, organism-based, Sus scrofa, CSF/Plasma; conditions: pig; method in brief: as §3
[10] = Total plasma concentration in swine at 1.6 mg/kg, iv infusion via saphenous vein after 60 mins by LC-MS/MS analysis; format: ADME, organism-based, Sus scrofa; conditions: pig
Method in brief: (§4)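 Terminal swine study using the same 1 h iv dosing, 1.6 mg/kg DON or molar equivalent (n = 2/dose). Animals were euthanized with pentobarbital/phenytoin at 60 min postinfusion. Plasma and full-thickness frontal cortex were collected. DON was quantified by LC-MS/MS after methanol extraction with glutamate-d5 IS and dabsyl chloride derivatization. Values are mean ± SEM.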

[11] = Fraction unbound in swine brain at 1.6 mg/kg, iv infusion via saphenous vein after 60 min post-infusion by LC-MS/MS analysis; format: ADME, organism-based, Sus scrofa; conditions: pig, in vivo, 1 h
Plasma [12] = assay: Unbound plasma concentration in swine at 1.6 mg/kg, iv infusion via saphenous vein after 60 mins by LC-MS/MS analysis; format: ADME, organism-based, Sus scrofa; conditions: pig, in vivo, 1 h; method in brief: as §1
[13] = Ratio of total drug level in swine brain to plasma at 1.6 mg/kg, iv infusion via saphenous vein after 60 mins by LC-MS/MS analysis; format: ADME, organism-based, Sus scrofa; conditions: pig, read-out: BPR; method in brief: as §4
[14] = Protein binding in swine brain at 10 uM after 30 mins by ultrafiltration method; format: ADME, tissue-based, Sus scrofa; conditions: pig, 0.5 h
Method in brief: (§5)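 Drug was spiked at 10 µM into swine plasma or swine brain homogenate and held 30 min at 37 °C. Samples were ultrafiltered (30 kDa cutoff) by centrifugation for 45 min at 37 °C, 1800g. Filtrate and unfiltered matrix were extracted and quantified by LC–MS/MS. Fraction unbound = Cu/Ct × 100.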

Plasma [15] = assay: Protein binding in swine plasma at 10 uM after 30 mins by ultrafiltration method; format: ADME, cell-free, Sus scrofa; conditions: pig, 0.5 h; method in brief: as §5
Mus musculus [16] = assay: Toxicity in EcoHIV-infected C57BL/6J mouse assessed as diarrhea at 1 mg/kg, […] starting 1 day prior to EcoHIV infection and continuing every other day till day 30 measured after 30 days post infection; format: organism-based; conditions: in vivo, 720 h
Mus musculus [17] = assay: (§6) Effect on latency to escape to visible platform in C57BL/6J mouse EcoHIV associated neurocognitive disorder model at 1 mg/kg, […] starting 1 day prior to EcoHIV infection and continuing every other day till day 30 measured after 30 days post infection by radial arm water maze test; format: organism-based; conditions: in vivo, 720 h
Method in brief: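 Same mice, dosing and EcoHIV or sham inoculation as the maze study. After the hidden-platform radial arm water maze testing, latency to reach a visible platform in the same context was timed. This serves as a control for vision, motivation and swimming ability.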

Mus musculus [18] = assay: Toxicity in EcoHIV-infected C57BL/6J mouse assessed as change in body weight at 1 mg/kg, […] starting 1 day prior to EcoHIV infection and continuing every other day till day 30 measured after 30 days post infection; format: organism-based; conditions: in vivo, 720 h
[19] = tested on: Human immunodeficiency virus; assay: Increase in EcoHIV viral DNA load in infected C57BL/6J mouse spleen at 1 mg/kg, […] starting 1 day prior to EcoHIV infection and continuing every other day till day 30 measured after 30 days post infection by qPCR method; format: organism-based; conditions: in vivo, 720 h
Mus musculus [20] = assay: Decrease in cognitive decline in C57BL/6J mouse EcoHIV associated neurocognitive disorder model assessed as decrease in number of errors across learning trial 1 to 4 and retention trial at 1 mg/kg, […] starting 1 day prior to EcoHIV infection and continuing every other day till day 30 measured after 30 days post infection by radial arm water maze test; format: functional, organism-based
Method in brief: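 Male C57BL/6J mice, 5 weeks old, n = 8/group. Dosing was 1 mg/kg ip every other day, starting 1 day before ip EcoHIV (2 × 10^6 pg p24) or PBS sham, and continued through testing. From day 30 p.i., radial arm water maze: daily four 60 s learning trials, then a 60 s retention test after 30 min rest. Hidden platform arm rotated daily. Values are last-3-day averages.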

Mus musculus [21] = assay: as §6, with “Decrease in cognitive decline” for “Effect on latency to escape to visible platform”, “model assessed as decrease in latency to escape to hidden platform” for “model”; format: functional, organism-based
Mus musculus [22] = assay: Toxicity in EcoHIV-infected C57BL/6J mouse assessed as change in motor function at 1 mg/kg, […] starting 1 day prior to EcoHIV infection and continuing every other day till day 30 measured after 30 days post infection; format: organism-based; conditions: in vivo, 720 h
[23] = tested on: Human immunodeficiency virus; assay: Effect on EcoHIV viral DNA load in infected C57BL/6J mouse brain at 1 mg/kg, […] starting 1 day prior to EcoHIV infection and continuing every other day till day 30 measured after 30 days post infection by qPCR method; format: organism-based; conditions: in vivo, 720 h
Mus musculus [24] = assay: Toxicity in EcoHIV-infected C57BL/6J mouse assessed as change in visual impairment at 1 mg/kg, […] starting 1 day prior to EcoHIV infection and continuing every other day till day 30 measured after 30 days post infection; format: organism-based; conditions: in vivo, 720 h

SMILES | half-life at 10 µM [1] | Drug uptake(free) [2] | Drug uptake [4] | Kp uu at 1 h [5] | AUC(0-t) [6] | concentration at 1 h [7] | Kp at 1 h [9] | concentration at 1 h [10] | Drug uptake(free) [11] | Cp(f) (Plasma [12]) | also measured
CC(C)OC(=O)[C@H](CCC(=O)C=[N+]=[N-])NC(=O)OC(C)(C)OC(=O)C(C)(C)C | 291 min | – | – | – | – | – | – | – | – | – | –
CC(C)OC(=O)[C@H](CCC(=O)C=[N+]=[N-])NC(=O)OC(OC(=O)C(C)(C)C)c1ccccc1 (some centres not stated) | 31 min | 0.531 nmol/g | 5.9 nmol/g | 0.157 | 5.7 µM·h | 1.1 µM | 0.069 | 4.88 µM | 0.53 nmol/g | 3.86 µM | Ratio [3]: 0.087; Ratio [8]: 2.07; Kp at 1 h [13]: 1.38
CC(C)OC(=O)[C@H](CCC(=O)C=[N+]=[N-])NC(=O)O[C@H](C)OC(=O)C(C)(C)C | 75 min | – | – | – | 8 µM·h | – | – | – | – | – | –
CC(C)OC(=O)[C@H](CCC(=O)C=[N+]=[N-])NC(=O)OC(OC(=O)C(C)(C)C)C(C)C (mixture of isomers) | 35 min | – | – | – | – | – | – | – | – | – | –
[N-]=[N+]=CC(=O)CC[C@H](N)C(=O)O [6-DIAZO-5-OXO-L-NORLEUCINE] | – | 0.464 nmol/g | 5.15 nmol/g | 0.017 | 29.9 µM·h | 0.252 µM | 0.005 | 41.2 µM | 0.46 to 0.531 nmol/g | 32.5 µM | PB [14]: 91%; PPB (Plasma [15]): 21%; Activity (Mus musculus [16]): Non-Toxic; Activity (Mus musculus [17]): Non-Toxic; Activity (Mus musculus [18]): Non-Toxic; Activity [19]: Toxic; Activity (Mus musculus [20]): Active; Activity (Mus musculus [21]): Active; Activity (Mus musculus [22]): Non-Toxic; Activity [23]: Non-Toxic; Activity (Mus musculus [24]): Non-Toxic
